Sampled rows, rich in hits. Any-hit rate of the full collection: about 4.8%.
Efflux pump mplx: blocks antifungal efflux pumps in multiplex yeast assay; inhibition, % at 10 µM; 0.44% of 330,000 active; AID 485275; S. cerevisiae Candida pump triplex, Nile Red efflux;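 active means plate passing quality check with inhibition over a set limit, or well fluorescence over plate mean plus 4 SD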;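 further: Nile Red retained in pooled yeast measured as flow cytometry median fluorescence; 0% = buffer negative control and 100% = Enniatin B positive control; higher means more Nile Red kept so more efflux inhibition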
Beta apoptosis: beta cell apoptosis inhibition | 0.8% of 300,000 active | INS-1E cytokine-induced death, ATP luminescence, 48 h; percent of positive-control rescue, neutral wells zero | protection from apoptosis, % (concentration not given with the values) | AID 435005;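 active means Every replicate reaches about 75%, or at least half do and their mean reaches it too, limit read from the data; inconclusive means At least half of replicates reach the limit but their mean does not; inactive means Under half of replicates reach the limit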;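 further: 0% = cytokine-treated negative control wells and 100% = positive control rescue; higher means more ATP so stronger rescue from cytokine killing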
CSC inhib: blocks cancer stem cells. cancer stem cell-like cells viability, luminescence. inhibition, % at 7.5 µM. 1.1% of 300,000 active. AID 2717; in the data active means inhibition above about 75%; inconclusive means no clear call, values can overlap the other calls; tested in HMLE shEcad cells
T cruzi inh: blocks replication of Trypanosoma cruzi | 1.4% of 300,000 active | T. cruzi beta-gal in NIH3T3, luminescence, 90 h | inhibition, % (concentration not given with the values) | AID 1885;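 active means mean inhibition across valid replicates above about 55%, limit read from the data; inconclusive means mean below that limit but half or more replicates reach it; inactive means mean below it, under half of replicates reach it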;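 further: signal also drops with host cell toxicity which is not excluded here; 0% = plate median of DMSO wells and 100% = zero luminescence signal; higher percent means less beta-gal luminescence so fewer parasites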
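System: Mouse NIH/3T3 fibroblasts infected with β-gal-expressing T. cruzi Tulahuen C4 | Quantity: NIH/3T3 cells, 5,000 per well | Reagent: 5000 reporter trypomastigotes per well | Dosing: Compound pinned at 50 nL/well, DMSO | Schedule: 3 h host attachment, then at least 90 h co-culture | Detection: GalScreen luminescence, 60 min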
Mot1-301 SUMO: inhibitors of SUMOylation pathway: yeast Mot1-301 growth rescue; S. cerevisiae Mot1-301 growth rescue, ATP luminescence, 38.5C; percent above DMSO median, 100 means doubled; growth rescue, % at 18.8 µM; 1% of 320,000 active;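 active means every valid replicate shows activation above 250% relative to neutral control wells; inactive means the rest, any valid replicate at or below 250%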;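 further: OY570 slx delta 5 strain wells were the positive control but not used for scaling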
WT yeast gro inh: growth inhibition of WT yeast, mitochondrial fusion screen. mitochondrial fusion phenotypic screen, WT strain. inhibition, % at 10 µM. 2.1% of 190,000 active; in the data active means inhibition above about 58%; tested in S. cerevisiae
Numbers without * were called inactive; ? = inconclusive; . = no result given; ! = not active in a repeat.

SMILES	Efflux pump mplx	Beta apoptosis	CSC inhib	T cruzi inh	Mot1-301 SUMO	WT yeast gro inh
CN1CCN(c2cc(-c3ccccc3)nc3cc(-c4ccc(F)cc4)nn23)CC1	1	12	64	35	-1	84*
CN1C(=O)c2cccc3c(S(N)(=O)=O)ccc1c23	0	.	-2	-28	1	.
COc1ccc(-c2csc(Nc3ncccc3C)n2)cc1	0	0	-1	26	35	76*
CCC(=O)NC(c1ccccc1Cl)c1c(O)ccc2ccccc12 (configuration not stated)	0	-8	9	13	-2	-15
CCC(c1nnnn1C(C)(C)C)N1CCN(c2cc(Cl)ccc2C)CC1 (configuration not stated)	0	-3	1	10	2	73*
Cc1[nH]nc(SCC(=O)NCc2ccc(Cl)cc2)c1[N+](=O)[O-]	0	-6	19	-1	-12	-1
CC(CCc1ccccc1)NC(=O)C1CCN(S(=O)(=O)N2CCOCC2)CC1 (configuration not stated)	0	-1	-15	4	-1	-3
COc1ccc(N2C(=O)CC2(C#N)c2ccc(OCc3ccccc3)cc2)cc1 (configuration not stated)	3	-6	15	24	-10	-6
C=CCc1cc(/C=C/c2nc(O)c([N+](=O)[O-])c(=O)[nH]2)cc(OC)c1O	0	-1	-4	-12	523*	-5
COc1ccc2[nH]c(C)c(CCN(Cc3cccs3)C(=S)Nc3ccccc3)c2c1	0	17	-12	58*	125	42
Cc1ccc(-c2nc(N/N=C/c3ccncc3)c3ccccc3n2)cc1	0	64	-18	8	29	47
COc1ccc(/C=C/C(=O)c2ccc[nH]2)c(OC)c1OC	0	-8	-6	1	12	1
CCOC(=O)Cc1csc(N/N=C\c2ccc(N(C)C)cc2)n1	0	0	13	16	-4	.
O=C(OCC(=O)c1ccc[nH]1)c1ccccc1	0	-4	-6	-20	114	-3
O=C(O)c1cccc(S(=O)(=O)N2CCN(Cc3ccc4c(c3)OCO4)CC2)c1	0	-2	.	-6	-14	.
O=C(/C=C/Nc1cccc(C(F)(F)F)c1)C(F)(F)F	0	-5	-17	.	4	65*
Cc1cc(C)c(S(=O)(=O)c2ccccc2)c(=O)[nH]1	0	-6	-11	-19	243	.
COc1ccc(-c2nn(-c3ccccc3)cc2C(=O)N(C)CC(=O)Nc2cccc(F)c2)cc1	0	15	80*	.	-12	.
Fc1ccc(Sc2ccccc2CNC2=NCCN2)cc1	0	6	-2	63*	4	79*
Nc1n[nH]c(N)c1N=Nc1ccc2c(c1)OCO2	0	-15	-2	74*	24	28
O=C(O)CC1SC(=Nc2ccccc2)N(c2ccccc2)C1=O (configuration not stated)	0	1	.	.	.	6
COc1ccc(-c2nn(-c3ccccc3)cc2/C=C/C(=O)N2CCN(c3ccccn3)CC2)cc1	0	1	-6	55*	-21	25
COc1cc(CNCCSc2nnnn2C)cc(Br)c1OCc1ccccc1F	0	0	17	37	-1	32
CC(=O)Nc1sc2c(c1-c1nc3ccccc3s1)CN(C(C)C)CC2	0	97*	.	.	-11	.
Cc1ccc2sc(N(CCCN(C)C)C(=O)c3ccc(S(=O)(=O)N4CCCCCC4)cc3)nc2c1C	0	.	77*	57*	-16	.
SMILES	Efflux pump mplx	Beta apoptosis	CSC inhib	T cruzi inh	Mot1-301 SUMO	WT yeast gro inh
Cc1ccc(SCC(=O)OCC(=O)NC(C)c2ccc(F)cc2)cc1 (configuration not stated)	0	-2	.	.	17	.
O=C(NC1CCCCCC1)c1ccc(=O)n(Cc2ccccc2)n1	0	-4	9	9	4	5
c1ccc(CC2CCN(c3nnnn3-c3ccccc3)CC2)cc1	0	1	-3	6	-3	62*
CSCC[C@H](N)C(=O)NCC1CCC(C(=O)Nc2ccc3c(c2)OCO3)CC1 (some centres not stated)	0	1	-4	5	-7	.
CCCCN(C)S(=O)(=O)c1ccc(C(=O)Nc2nnc(-c3cccs3)o2)cc1	0	11	111*	57*	-18	19
O=C(COc1ccc(Br)cc1Cl)c1ccc[nH]1	0	-10	5	-2	13	23
FC(F)(F)c1cc(CCN2C(=S)NC[C@@H]2Cc2ccccc2)cc(C(F)(F)F)c1	.	1	65	9	-3	64*
CC1C(c2ccccc2)N(C)C(c2ccccc2)CC1(O)c1ccc(F)cc1 (configuration not stated)	0	0	-5	58*	43	69*
C#CCOCCOCCOCCNc1nc(N2CCN(C(=O)CCCCCCCCCCNC(=O)[C@H]([C@@H](C)CC)n3cc(CCCCCN)nn3)CC2)nc(N2CCN(C(=O)CCCCCCCCCCNC(=O)[C@H](CCCCN)n3cc(CCCC(=O)O)nn3)CC2)n1	0	1	9	.	-12	.
Oc1ccc(CN2CCCc3ccccc32)c2cccnc12	0	103*	1	-7	-12	-12
Cc1ccc(S(=O)(=O)/N=C(/Nc2ccc([N+](=O)[O-])cc2)c2ccccc2)cc1	0	5	40	8	-16	.
Cc1nnc(SCC(=O)Nc2cc(S(C)(=O)=O)ccc2Cl)n1Cc1ccccc1	0	-1	.	10	0	.
O=[N+]([O-])c1cccc(S(=O)(=O)NC2CC3CCC2C3)c1 (configuration not stated)	0	-5	-16	1	-8	.
COc1ccc(NC(=S)NCc2ccc3c(c2)OCO3)cc1	0	-11	-24	-7	178	3
Cc1sc(NC(=O)c2ccc(Cl)s2)c(C(N)=O)c1C	0	6	-10	33	23	5
CCn1c(CSc2nc3ccccc3s2)nc2ccccc21	0	4	17	5	16	63*
COc1ccc(CC(=O)Nc2ncc([N+](=O)[O-])s2)cc1OC	0	-3	6	63*	-3	5
CC1=CC(C)(C)Nc2ccccc21	0	-2	-12	75*	-9	1
CC(C)(CNc1ccc(S(=O)(=O)C(F)(F)F)cc1[N+](=O)[O-])N1CCOCC1	0	10	53	55*	12	.
CC(=O)C(C(C)=O)c1c(Cl)c(O)c(O)c2c(C(=O)c3ccccc3)coc12	0	128*	71	-11	30	56
CC(=O)NC(Cc1c[nH]c2ccccc12)C(=O)OCC(=O)Nc1ccc2c(c1)OCO2 (configuration not stated)	0	-4	-6	8	40	-36
CC1(c2ccc3c(c2)OCCCO3)NC(=O)N(CC(=O)NCCc2ccccc2)C1=O (configuration not stated)	0	-7	-23	.	99	.
Cc1ccc(S(=O)(=O)c2c(N)n(/N=C/c3ccco3)c3nc4ccccc4nc23)cc1	0	6	2	78*	77	6

Compound activity (PubChem BioAssay)
